In brackets after ≈: the same amount, converted by molar mass. Activity calls are given as the source filed them. No cut-off for these calls is given here.
Experiments:
Staphylococcus aureus = test: Antibacterial activity against Staphylococcus aureus after 24 hrs by agar dilution method; type: functional
Summary of the method: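 MIC by agar dilution on Mueller–Hinton agar containing twofold serial dilutions from a 1 mg/mL DMSO stock. Final levels 50, 25, 12.5, 6.25, 3.1, 1.5, 0.8, 0.4 and 0.2. Inoculum was 16–18 h cultures at 0.5 McFarland; plates incubated 37 °C for 24 h. MIC is the lowest concentration preventing visible growth; levofloxacin was the reference.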

[1] = tested on: Staphylococcus epidermidis; test: Antibacterial activity against Staphylococcus epidermidis at 1 mg/ml after 24 hrs by agar dilution method; type: functional, organism-based
Summary of the method: (§1)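 Agar well diffusion: overnight (16–18 h, 37 °C) cultures set to 0.5 McFarland and mixed into Mueller–Hinton agar. Compound stock 1 mg/mL in DMSO loaded into 6 mm wells, with DMSO as control and levofloxacin as reference. Plates incubated 37 °C for 24 h. Read-out is the diameter of the growth-inhibition zone around each well.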

Tyrosinase = biological target: T1, Tyrosinase (Agaricus bisporus, UniProt O42713); test: Inhibition of mushroom tyrosinase
T1 sequence (O42713 whole entry): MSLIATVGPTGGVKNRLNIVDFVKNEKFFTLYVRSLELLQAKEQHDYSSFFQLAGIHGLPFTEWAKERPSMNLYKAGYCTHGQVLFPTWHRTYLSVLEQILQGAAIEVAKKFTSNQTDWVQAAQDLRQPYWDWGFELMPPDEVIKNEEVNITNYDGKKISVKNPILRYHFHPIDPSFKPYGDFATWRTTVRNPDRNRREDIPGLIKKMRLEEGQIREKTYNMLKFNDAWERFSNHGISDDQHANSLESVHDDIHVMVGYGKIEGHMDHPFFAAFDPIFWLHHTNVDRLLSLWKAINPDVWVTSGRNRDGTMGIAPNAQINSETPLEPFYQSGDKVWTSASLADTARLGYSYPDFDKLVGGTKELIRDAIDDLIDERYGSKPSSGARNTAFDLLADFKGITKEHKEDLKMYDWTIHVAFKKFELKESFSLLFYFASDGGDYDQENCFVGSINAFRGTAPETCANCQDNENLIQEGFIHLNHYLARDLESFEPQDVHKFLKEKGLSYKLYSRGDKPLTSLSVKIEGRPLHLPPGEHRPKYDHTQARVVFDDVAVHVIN
Summary of the method: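 Mushroom tyrosinase diphenolase assay: 1 mL reaction with 0.5 mM L-DOPA in 50 mM sodium phosphate buffer, pH 6.8, enzyme final 0.5 mg/mL, 25 °C. Compounds dissolved in DMSO (2.0% final); DMSO-only controls run. Dopachrome formation followed at 475 nm for 1 min. IC50 interpolated from dose–response curves; means of three experiments.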

[2] = biological target: T2, Tyrosinase (Agaricus bisporus) (UniProt O42713); test: Inhibition of mushroom tyrosinase at 200 uM
T2 sequence (whole entry): T1 sequence (O42713 whole entry)
Summary of the method: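 Single-concentration check in the mushroom tyrosinase diphenolase assay. Conditions: 0.5 mM L-DOPA, 50 mM phosphate buffer pH 6.8, enzyme 0.5 mg/mL, 25 °C, 2.0% DMSO final with DMSO controls. Activity read as dopachrome absorbance at 475 nm over 1 min.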

Staphylococcus = test: Antibacterial activity against Staphylococcus albus at 1 mg/ml after 24 hrs by agar dilution method; type: functional, organism-based
Pseudomonas aeruginosa = test: Antibacterial activity against Pseudomonas aeruginosa at 1 mg/ml after 24 hrs by agar dilution method; type: functional, organism-based; summary of the method: as §1
Escherichia coli = test: Antibacterial activity against Escherichia coli at 1 mg/ml after 24 hrs by agar dilution method; type: functional, organism-based
Bacillus cereus = test: Antibacterial activity against Bacillus cereus at 1 mg/ml after 24 hrs by agar dilution method; type: functional, organism-based

O=C1NC(=S)NC(=O)C1Cc1ccc(O)cc1
MIC (Staphylococcus aureus): > 25 µg/mL
Activity [1]: inactive
IC50 (Tyrosinase): 70 µM
inhibition [2]: 100%
Activity (Staphylococcus): inactive
Activity (Pseudomonas aeruginosa): inactive
Activity (Escherichia coli): inactive
Activity (Bacillus cereus): inactive

COCCCCOc1ccc(C=C2C(=O)NC(=S)NC2=O)cc1
MIC (Staphylococcus aureus): > 25 µg/mL
Activity [1]: inactive
IC50 (Tyrosinase): 77.8 µM
inhibition [2]: 100%
Activity (Staphylococcus): inactive
Activity (Pseudomonas aeruginosa): inactive
Activity (Escherichia coli): inactive
Activity (Bacillus cereus): inactive

O=C1NC(=O)C(Cc2ccc(O)cc2)C(=O)N1
MIC (Staphylococcus aureus): > 12.5 µg/mL
Activity [1]: inactive
IC50 (Tyrosinase): > 200 µM
inhibition [2]: 47.5%
Activity (Staphylococcus): inactive
Activity (Pseudomonas aeruginosa): inactive
Activity (Escherichia coli): inactive
Activity (Bacillus cereus): inactive

COCCOc1ccc(CC2C(=O)NC(=S)NC2=O)cc1
MIC (Staphylococcus aureus): > 12.5 µg/mL
Activity [1]: inactive
IC50 (Tyrosinase): 113 µM
inhibition [2]: 100%
Activity (Staphylococcus): inactive
Activity (Pseudomonas aeruginosa): inactive
Activity (Escherichia coli): inactive
Activity (Bacillus cereus): inactive

COCCOCCOc1ccc(C=C2C(=O)NC(=O)NC2=O)cc1
MIC (Staphylococcus aureus): > 25 µg/mL
Activity [1]: inactive
IC50 (Tyrosinase): 137 µM
inhibition [2]: 88.7%
Activity (Staphylococcus): inactive
Activity (Pseudomonas aeruginosa): inactive
Activity (Escherichia coli): inactive
Activity (Bacillus cereus): inactive

CCCCOCCOc1ccc(C=C2C(=O)NC(=O)NC2=O)cc1
MIC (Staphylococcus aureus): > 25 µg/mL
Activity [1]: inactive
IC50 (Tyrosinase): 45.4 µM
inhibition [2]: 100%
Activity (Staphylococcus): inactive
Activity (Pseudomonas aeruginosa): inactive
Activity (Escherichia coli): inactive
Activity (Bacillus cereus): inactive

C[C@H]1COc2c(N3CCN(C)CC3)c(F)cc3c(=O)c(C(=O)O)cn1c23.C[C@H]1COc2c(N3CCN(C)CC3)c(F)cc3c(=O)c(C(=O)O)cn1c23.O [LEVOFLOXACIN]
MIC (Staphylococcus aureus): 0.4 µg/mL

COc1ccc(/C=C/C(=O)O)cc1
inhibition [2]: 46.6%

O=C1NC(=O)C(=Cc2ccc(OCCO)cc2)C(=O)N1
MIC (Staphylococcus aureus): > 25 µg/mL
Activity [1]: inactive
IC50 (Tyrosinase): > 200 µM
inhibition [2]: 22.4%
Activity (Staphylococcus): inactive
Activity (Pseudomonas aeruginosa): inactive
Activity (Escherichia coli): inactive
Activity (Bacillus cereus): inactive

COCCOc1ccc(CC2C(=O)NC(=O)NC2=O)cc1
MIC (Staphylococcus aureus): > 12.5 µg/mL
Activity [1]: inactive
IC50 (Tyrosinase): > 200 µM
inhibition [2]: 23.1%
Activity (Staphylococcus): inactive
Activity (Pseudomonas aeruginosa): inactive
Activity (Escherichia coli): inactive
Activity (Bacillus cereus): inactive

O=C1CC(=O)NC(=O)N1 [BARBITURIC ACID]
IC50 (Tyrosinase): > 200 µM
inhibition [2]: 5.95%

COCCCCOc1ccc(CC2C(=O)NC(=O)NC2=O)cc1
MIC (Staphylococcus aureus): > 12.5 µg/mL
Activity [1]: inactive
IC50 (Tyrosinase): > 200 µM
inhibition [2]: 1.15%
Activity (Staphylococcus): inactive
Activity (Pseudomonas aeruginosa): inactive
Activity (Escherichia coli): inactive
Activity (Bacillus cereus): inactive

O=Cc1ccc(O)cc1 [4-HYDROXYBENZALDEHYDE]
IC50 (Tyrosinase): 1220 µM
inhibition [2]: 16.4%

COCCOc1ccc(C=C2C(=O)NC(=O)NC2=O)cc1
MIC (Staphylococcus aureus): > 25 µg/mL
Activity [1]: inactive
IC50 (Tyrosinase): 75.4 µM
inhibition [2]: 100%
Activity (Staphylococcus): inactive
Activity (Pseudomonas aeruginosa): inactive
Activity (Escherichia coli): inactive
Activity (Bacillus cereus): inactive

COCCCCOc1ccc(CC2C(=O)NC(=S)NC2=O)cc1
MIC (Staphylococcus aureus): > 12.5 µg/mL
Activity [1]: inactive
IC50 (Tyrosinase): > 200 µM
inhibition [2]: 9.85%
Activity (Staphylococcus): inactive
Activity (Pseudomonas aeruginosa): inactive
Activity (Escherichia coli): inactive
Activity (Bacillus cereus): inactive

CCCCOCCOc1ccc(C=C2C(=O)NC(=S)NC2=O)cc1
MIC (Staphylococcus aureus): 3.1 µg/mL (≈ 8.9 µM)
Activity [1]: inactive
IC50 (Tyrosinase): 107 µM
inhibition [2]: 85.9%
Activity (Staphylococcus): inactive
Activity (Pseudomonas aeruginosa): inactive
Activity (Escherichia coli): inactive
Activity (Bacillus cereus): inactive

COCCOCCOc1ccc(CC2C(=O)NC(=O)NC2=O)cc1
MIC (Staphylococcus aureus): > 12.5 µg/mL
Activity [1]: inactive
IC50 (Tyrosinase): > 200 µM
inhibition [2]: 14.3%
Activity (Staphylococcus): inactive
Activity (Pseudomonas aeruginosa): inactive
Activity (Escherichia coli): inactive
Activity (Bacillus cereus): inactive

O=C1NC(=O)C(=Cc2ccc(O)cc2)C(=O)N1
MIC (Staphylococcus aureus): > 25 µg/mL
Activity [1]: inactive
IC50 (Tyrosinase): 14 µM
inhibition [2]: 100%
Activity (Staphylococcus): inactive
Activity (Pseudomonas aeruginosa): inactive
Activity (Escherichia coli): inactive
Activity (Bacillus cereus): inactive

O=C1CC(=O)NC(=S)N1 [THIOBARBITURIC]
IC50 (Tyrosinase): > 200 µM
inhibition [2]: 8.21%

COCCOc1ccc(C=C2C(=O)NC(=S)NC2=O)cc1
MIC (Staphylococcus aureus): > 12.5 µg/mL
Activity [1]: inactive
IC50 (Tyrosinase): 28.4 µM
inhibition [2]: 100%
Activity (Staphylococcus): inactive
Activity (Pseudomonas aeruginosa): inactive
Activity (Escherichia coli): inactive
Activity (Bacillus cereus): inactive

CCCCOCCOc1ccc(CC2C(=O)NC(=O)NC2=O)cc1
MIC (Staphylococcus aureus): > 12.5 µg/mL
Activity [1]: inactive
IC50 (Tyrosinase): > 200 µM
inhibition [2]: inactive
Activity (Staphylococcus): inactive
Activity (Pseudomonas aeruginosa): inactive
Activity (Escherichia coli): inactive
Activity (Bacillus cereus): inactive

O=C1NC(=S)NC(=O)C1=Cc1ccc(OCCO)cc1
MIC (Staphylococcus aureus): > 25 µg/mL
Activity [1]: inactive
IC50 (Tyrosinase): > 200 µM
inhibition [2]: 16.5%
Activity (Staphylococcus): inactive
Activity (Pseudomonas aeruginosa): inactive
Activity (Escherichia coli): inactive
Activity (Bacillus cereus): inactive

CCCCOCCOc1ccc(CC2C(=O)NC(=S)NC2=O)cc1
MIC (Staphylococcus aureus): 6.25 µg/mL (≈ 17.8 µM)
Activity [1]: inactive
IC50 (Tyrosinase): 179 µM
inhibition [2]: 78.7%
Activity (Staphylococcus): inactive
Activity (Pseudomonas aeruginosa): inactive
Activity (Escherichia coli): inactive
Activity (Bacillus cereus): inactive

O=C1NC(=O)C(Cc2ccc(OCCO)cc2)C(=O)N1
MIC (Staphylococcus aureus): > 12.5 µg/mL
Activity [1]: inactive
IC50 (Tyrosinase): > 200 µM
inhibition [2]: 5.27%
Activity (Staphylococcus): inactive
Activity (Pseudomonas aeruginosa): inactive
Activity (Escherichia coli): inactive
Activity (Bacillus cereus): inactive

O=C1NC(=S)NC(=O)C1=Cc1ccc(O)cc1
MIC (Staphylococcus aureus): 3.1 µg/mL (≈ 12.5 µM)
Activity [1]: inactive
IC50 (Tyrosinase): 14.5 µM
inhibition [2]: 100%
Activity (Staphylococcus): inactive
Activity (Pseudomonas aeruginosa): inactive
Activity (Escherichia coli): inactive
Activity (Bacillus cereus): inactive

COCCOCCOc1ccc(CC2C(=O)NC(=S)NC2=O)cc1
MIC (Staphylococcus aureus): > 12.5 µg/mL
Activity [1]: inactive
IC50 (Tyrosinase): 132 µM
inhibition [2]: 97.5%
Activity (Staphylococcus): inactive
Activity (Pseudomonas aeruginosa): inactive
Activity (Escherichia coli): inactive
Activity (Bacillus cereus): inactive

COCCOCCOc1ccc(C=C2C(=O)NC(=S)NC2=O)cc1
MIC (Staphylococcus aureus): > 12.5 µg/mL
Activity [1]: inactive
IC50 (Tyrosinase): 34.2 µM
inhibition [2]: 100%
Activity (Staphylococcus): inactive
Activity (Pseudomonas aeruginosa): inactive
Activity (Escherichia coli): inactive
Activity (Bacillus cereus): inactive

O=C1NC(=S)NC(=O)C1Cc1ccc(OCCO)cc1
MIC (Staphylococcus aureus): > 25 µg/mL
Activity [1]: inactive
IC50 (Tyrosinase): 156 µM
inhibition [2]: 95.9%
Activity (Staphylococcus): inactive
Activity (Pseudomonas aeruginosa): inactive
Activity (Escherichia coli): inactive
Activity (Bacillus cereus): inactive

COCCCCOc1ccc(C=C2C(=O)NC(=O)NC2=O)cc1
MIC (Staphylococcus aureus): > 25 µg/mL
Activity [1]: inactive
IC50 (Tyrosinase): > 200 µM
inhibition [2]: 12.2%
Activity (Staphylococcus): inactive
Activity (Pseudomonas aeruginosa): inactive
Activity (Escherichia coli): inactive
Activity (Bacillus cereus): inactive
